Experimental data taken from ChEMBL document CHEMBL1212800, “Influence of alpha-1 glycoprotein acid concentrations and variants on atazanavir pharmacokinetics in HIV-infected patients included in the ANRS 107 trial” (Antimicrob Agents Chemother, 2010).

Tests used:
[1] = target: Albumin (Homo sapiens, UniProt P02768); assay: Binding affinity to human serum albumin; type: ADME; conditions: isolated protein
Outline: (§1)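 In vitro binding: alpha-1 glycoprotein acid or serum albumin solutions in pH 7.4 phosphate-buffered saline with added atazanavir. Bound and unbound drug separated by ultrafiltration of 500-µl samples (30,000 Da cutoff membrane), 2 h at 30°C. Ultrafiltrate drug measured by HPLC-UV at 220 nm (C18 column, liquid-liquid extraction, internal standard). Unbound fraction taken as unbound/total concentration. Binding profiled as bound versus unbound concentration.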

[2] = Binding affinity to human alpha-1-glycoprotein acid; type: ADME; outline: as §1
[3] = Apparent oral clearance in human by one-compartment model; type: ADME, organism-based; conditions: in vivo
Outline: (§2)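 HIV-infected patients (ANRS 107) on atazanavir plus ritonavir plus tenofovir plus optimized background. Week-6 predose plasma trough samples; 10-patient substudy also sampled at 1, 2, 3, 5, 8 and 24 h postdose. Plasma held at −20°C, assayed by LC-MS/MS (LOQ 1 ng/ml). Population analysis used a one-compartment model with first-order absorption and elimination, exponential interindividual variability and proportional residual error.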

[4] = Apparent oral clearance in human by covariate model; type: ADME, organism-based; conditions: in vivo; outline: as §2
[5] = Apparent volume of distribution with respect to the bioavailability in human by one-comparment model; type: ADME, organism-based; conditions: in vivo, read-out: Vc/F; outline: as §2
[6] = Apparent volume of distribution with respect to the bioavailability in human by covariate model; type: ADME, organism-based; conditions: in vivo, read-out: Vc/F; outline: as §2
[7] = species: Homo sapiens; assay: Absorption rate constant in human by one-compartment model; type: ADME, organism-based; conditions: in vivo; outline: as §2
[8] = species: Homo sapiens; assay: Absorption rate constant in human by covariate model; type: ADME, organism-based; conditions: in vivo; outline: as §2
[9] = Half life in patient with elevated alpha-1- glycoprotein acid level by covariate model; type: ADME, organism-based; conditions: human, in vivo; outline: as §2
[10] = Half life in patient with elevated alpha-1- glycoprotein acid level by one-compartment model; type: ADME, organism-based; conditions: human, in vivo; outline: as §2
[11] = AUC in patient with elevated alpha-1- glycoprotein acid level by covariate model; type: ADME, organism-based; conditions: human, in vivo; outline: as §2
[12] = AUC in patient with elevated alpha-1- glycoprotein acid level by one-compartment model; type: ADME, organism-based; conditions: human, in vivo; outline: as §2
[13] = Half life in patient with => 40 IU/liter ALAT level by covariate model; type: ADME, organism-based; conditions: human, in vivo; outline: as §2
[14] = Half life in patient with => 40 IU/liter ALAT level by one-compartment model; type: ADME, organism-based; conditions: human, in vivo; outline: as §2
[15] = AUC in patient with => 40 IU/liter ALAT level by covariate model; type: ADME, organism-based; conditions: human, in vivo; outline: as §2
[16] = AUC in patient with => 40 IU/liter ALAT level by one-compartment model; type: ADME, organism-based; conditions: human, in vivo; outline: as §2

Chain of Albumin (P02768 whole entry): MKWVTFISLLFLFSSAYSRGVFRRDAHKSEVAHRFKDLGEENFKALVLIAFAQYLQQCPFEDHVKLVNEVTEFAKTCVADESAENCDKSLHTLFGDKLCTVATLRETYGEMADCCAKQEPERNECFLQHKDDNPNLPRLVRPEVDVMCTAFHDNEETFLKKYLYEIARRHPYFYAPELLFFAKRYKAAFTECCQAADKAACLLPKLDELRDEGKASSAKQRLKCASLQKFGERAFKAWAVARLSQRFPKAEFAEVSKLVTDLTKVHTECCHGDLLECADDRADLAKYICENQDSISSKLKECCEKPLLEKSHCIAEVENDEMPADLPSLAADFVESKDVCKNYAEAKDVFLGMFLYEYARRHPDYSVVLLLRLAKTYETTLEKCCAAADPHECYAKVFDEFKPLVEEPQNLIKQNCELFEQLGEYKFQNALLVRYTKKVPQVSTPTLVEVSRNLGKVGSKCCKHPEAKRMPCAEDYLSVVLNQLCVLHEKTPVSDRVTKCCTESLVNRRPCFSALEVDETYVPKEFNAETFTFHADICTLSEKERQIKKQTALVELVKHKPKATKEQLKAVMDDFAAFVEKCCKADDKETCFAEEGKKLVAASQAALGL

Activity [1]: 21.3%
Activity [2]: 31.1%
CL/F [3]: 130 mL/min
CL/F [4]: 222 mL/min
Vd/F [5]: 78.2 L
Vd/F [6]: 79.7 L
ka [7]: 0.75 h⁻¹
ka [8]: 0.73 h⁻¹
half-life [9]: 9 h
half-life [10]: 9 h
AUC [11]: 49600 ng·h/mL
AUC [12]: 49600 ng·h/mL
half-life [13]: 7.8 h
half-life [14]: 7.8 h
AUC [15]: 47400 ng·h/mL
AUC [16]: 47400 ng·h/mL
Compound: COC(=O)N[C@H](C(=O)N[C@@H](Cc1ccccc1)[C@@H](O)CN(Cc1ccc(-c2ccccn2)cc1)NC(=O)[C@@H](NC(=O)OC)C(C)(C)C)C(C)(C)C [ATAZANAVIR]
